SENP8 block-1: human SENP8 protease inhibitors, primary screen, biochemical, fluorescence, Nedd8 protein substrate, uHTS. 360,000 compounds, 0.64% hits. inhibition, % at 20 µM. AID 602440, 2012. Sentrin-specific protease 8 (Homo sapiens), Q96LD8. recombinant SENP8; in the data active = inhibition mostly above about 40%, no sharp cut-off; inactive = mostly below about 27%
Target sequence (Q96LD8 whole entry, looked up): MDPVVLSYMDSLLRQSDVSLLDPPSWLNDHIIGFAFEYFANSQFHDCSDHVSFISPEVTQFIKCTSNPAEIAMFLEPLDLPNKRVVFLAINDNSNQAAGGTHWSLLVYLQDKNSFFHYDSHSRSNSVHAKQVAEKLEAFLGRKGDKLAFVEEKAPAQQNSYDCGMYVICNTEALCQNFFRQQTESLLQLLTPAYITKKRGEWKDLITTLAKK
SENP1 FRET inh: human SENP1 catalytic domain inhibitors, primary screen, biochemical, FRET, uHTS. Sentrin-specific protease 1 (Homo sapiens), Q9P0U3. recombinant SENP1 catalytic domain, CyPet-SUMO1-YPet FRET cleavage. inhibition, % at 10 µM. 360,000 compounds, 0.21% hits. AID 624204, 2012;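 active = inhibition at least 30% at 10 µM, raw YFP signal under a set limit, fluorescence ratio 0.5 to 1.5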;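 note: 0% = enzyme with DMSO and 100% = no enzyme wells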
Target sequence (Q9P0U3 419-644 limits assumed): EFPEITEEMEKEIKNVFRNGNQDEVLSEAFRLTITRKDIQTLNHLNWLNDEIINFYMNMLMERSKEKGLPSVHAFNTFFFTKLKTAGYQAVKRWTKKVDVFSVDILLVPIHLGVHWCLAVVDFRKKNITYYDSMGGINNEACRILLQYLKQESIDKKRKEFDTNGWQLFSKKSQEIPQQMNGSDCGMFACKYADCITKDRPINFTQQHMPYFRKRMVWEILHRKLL
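Test system: recombinant human SENP1 catalytic domain, His6-tagged / Medium: pH 8 Tris buffer with EDTA, NaCl, BME, BSA, NP40, catalase / Also added: SUMO1 FRET substrate flanked by Cypet and Ypet, 25 nM / Times: 50 min reaction at room temperature / Signal: FRET, CFP and YFP emission / Control set: no-enzyme low control and enzyme-plus-DMSO high control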
SENP8 block-2: SENP8 protease inhibitors, primary screen, biochemical, luminescence | AID 2540, 2010 | purified SENP8, Z-RLRGG-aminoluciferin cleavage | 330,000 compounds, 1.2% hits | Sentrin-specific protease 8 (Homo sapiens), Q96LD8 | inhibition, % at 10 µM; in the data active = inhibition above about 50%
SENP7 inh: SENP7 protease inhibitors, primary screen, biochemical, luminescence, uHTS. recombinant SENP7, Z-RLRGG-aminoluciferin luminescence, 40 min. Sentrin-specific protease 7 (Homo sapiens), Q9BQF6. 330,000 compounds, 1.5% hits. inhibition, % at 5 µM;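 active = inhibition above about 50% at the single test dose, limit read from the data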;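 note: plate controls were DMSO with enzyme for no effect and no enzyme buffer wells for full effect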
SENP6 inh: SENP6 protease inhibitors, primary screen, biochemical, luminescence, uHTS; Recombinant SENP6 catalytic domain, aminoluciferin luminescence; inhibition, % at 10 µM; 330,000 compounds, 1.8% hits; AID 2599, 2010;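 active = inhibition above about 50% at the single tested dose, limit read from the data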;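 note: plate controls were DMSO wells with enzyme for no effect and DMSO wells lacking enzyme for full effect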
CendR NRP1 mod: modulators of CendR peptide binding to NRP-1, primary screen, biochemical, fluorescence polarization, uHTS; inhibition, % at 25 µM; AID 602438, 2012; 360,000 compounds, 0.85% hits; Neuropilin-1 (Homo sapiens), O14786; FAM-RPARPAR peptide binding to NRP-1;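 active = inhibition or corrected inhibition above about 18%, plus a signal ratio from 0.5 to 1.5, limit read from the data, passing the limit was not always enough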
SENP8 confirm: SENP8 protease inhibitors, retest, confirmation, biochemical, luminescence, single concentration. shares compounds with SENP7 inh. Recombinant SENP8, Z-RLRGG-aminoluciferin luminescence, 60 min. inhibition, % at 12.5 µM. 6,200 compounds, 40% hits. AID 488912, 2010;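 active = mean inhibition across replicates above about 50%, limit read from the data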
SENP6 confirm: SENP6 protease inhibitors, confirmation, biochemical, luminescence, single concentration; shares compounds with SENP7 inh; recombinant SENP6, Z-RLRGG-aminoluciferin luminescence; inhibition, % at 12.5 µM; 6,200 compounds, 58% hits; AID 488915, 2010
SENP7 confirm: SENP7 protease inhibitors, retest, confirmation, biochemical, luminescence, single concentration | inhibition, % at 12.5 µM | shares compounds with SENP7 inh | recombinant SENP7, Z-RLRGG-aminoluciferin luminescence, 40 min | AID 488917, 2010 | 6,200 compounds, 69% hits
Casp3 SENP sel: caspase-3 protease inhibitors, confirmation, selectivity assay for SENP inhibitor project, biochemical, single concentration; shares compounds with SENP7 inh; purified caspase-3, Z-DEVD-aminoluciferin luminescence, 60 min; inhibition, % at 12.5 µM; 6,200 compounds, 60% hits;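 active = mean inhibition above about 50%, limit read from the data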;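 note: plate controls were enzyme with DMSO for no effect and wells without caspase-3 for full effect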
Target sequence (P42574 28-227 limits assumed): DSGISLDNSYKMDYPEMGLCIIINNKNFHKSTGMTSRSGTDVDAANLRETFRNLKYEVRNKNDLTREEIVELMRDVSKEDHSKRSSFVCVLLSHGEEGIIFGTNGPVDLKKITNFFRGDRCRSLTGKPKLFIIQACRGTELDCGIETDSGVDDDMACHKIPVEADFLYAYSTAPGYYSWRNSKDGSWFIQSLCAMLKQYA
Luc interf: interferes with luciferase luminescence in SENP counter-screen; shares compounds with SENP7 inh; Pre-incubated SENP8/Z-RLRGG-aminoluciferin, luciferase luminescence interference; inhibition, % at 12.5 µM; 6,200 compounds, 39% hits;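 active = mean inhibition above about 50% when retested at one dose, limit read from the data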;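 note: plate controls were DMSO wells with completed reaction for no effect and substrate without enzyme for full effect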
The depositor's hits bear a star; i = inactive; . = no result shown. Compounds with a hit are over-represented: about 3.3% of the library has one in this group of screens.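 Rule for the calls, unless noted: active = mean inhibition above about 50% in the one-dose retest (limit read from the data); inactive = the rest.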

SMILES	SENP8 block-1	SENP1 FRET inh	SENP8 block-2	SENP7 inh	SENP6 inh	CendR NRP1 mod	SENP8 confirm	SENP6 confirm	SENP7 confirm	Casp3 SENP sel	Luc interf
CCCNC(=O)C1(C)CCN(C(=O)c2cc(C(C)(C)C)nn2C)C1 (configuration not stated)	6.2	1.9	.	.	.	-6.0	.	.	.	.	.
O=C(CN(C(=O)CCC(=O)Nc1nccs1)c1cccc(F)c1)NCc1ccccc1	3.4	1.3	-0.1	-2.7	-5.8	10.2	.	.	.	.	.
CCOc1ccc(-n2nc3ccc(N)cc3n2)cc1	-428.7	-33.5	79.4*	40.8	86.3*	-7.0	85.1*	44.8	1.0	2.2	66.0*
c1ccc2c(c1)CCN(c1nc3cc4c(cc3s1)OCCO4)C2	-340.2	-7.3	96.5*	98.8*	97.5*	-4.9	98.2*	98.8*	102.4*	97.0*	83.4*
COc1ccc(CC(=O)N(C)CC(=O)Nc2ccc(F)cc2)cc1S(=O)(=O)N1CCOCC1	3.3	0.9	1.0	-2.4	-5.4	4.3	.	.	.	.	.
CO[C@H]1CN(C)C(=O)c2ccc(NC(=O)NC(C)C)cc2OC[C@H](C)NC[C@H]1C	8.5	1.9	.	.	.	-3.3	.	.	.	.	.
O=C(Nc1nc2ccccc2[nH]1)c1ccccc1OC(F)F	-250.5	1.4	83.9*	91.4*	90.8*	-0.8	87.1*	88.2*	99.6*	95.1*	89.5*
CCC1CC(C(=O)O)CC(=O)N1 (configuration not stated)	-19.2	0.0	.	.	.	3.4	.	.	.	.	.
CC(C)Oc1ccc(S(=O)(=O)N2CCOCC2)cc1NC(=O)C1COc2ccccc2O1 (configuration not stated)	5.8	1.0	10.3	9.9	10.3	9.2	.	.	.	.	.
O=C(Nc1ccc2oc(-c3cccc4ccccc34)nc2c1)c1ncn[nH]1	i	-2.3	-11.5	-1.3	-16.1	-12.3	.	.	.	.	.
Cc1ccc(-c2nnc(COC(=O)c3ccco3)o2)cc1	-1.2	-0.7	14.1	41.0	40.6	-4.6	.	.	.	.	.
CC(C)n1cnc2c(NCc3ccccc3)cc(N[C@H](C)CO)cc21	-73.4	-16.1	81.0*	46.9	-20.3	-69.5	85.0*	90.4*	67.8*	97.3*	-3.3
O=C(Nc1ccc2nsnc2c1)c1ccc2c(c1)OCO2	-275.3	-1.2	64.9*	78.0*	66.7*	-0.6	37.4	57.2*	87.7*	80.0*	45.7
O=c1cc(-c2ccccc2)[nH]c2nc3ccccc3n12	-307.1	-54.0	87.9*	97.7*	88.2*	3.9	1.6	64.0*	64.1*	72.1*	5.4
O=C(Nc1ccsc1C(=O)O)c1cccc(Oc2ccccc2)c1	14.6	-0.3	90.7*	27.8	93.1*	2.6	94.9*	95.6*	98.7*	78.8*	95.0*
c1ccc(-c2nc(-c3cccs3)[nH]c2-c2ccccc2)cc1	-308.6	7.3	2.6	-0.1	-3.0	-7.5	.	.	.	.	.
COc1ccccc1C(=O)Nc1ccc2nc3n(c(=O)c2c1)CCCC3	-1.4	0.5	1.5	1.9	-8.8	8.5	.	.	.	.	.
c1ccc2sc(NN=C3CCCCCC3)nc2c1	-15.7	-2.2	80.9*	83.0*	91.1*	2.5	89.4*	94.3*	100.6*	87.4*	54.2*
CN(c1ccccc1)c1ccc(/C=N/N2CCOCC2)cc1	-21.0	0.3	34.2	30.8	51.9*	2.2	44.3	43.3	79.0*	49.3	30.8
COc1ccc(-c2csc(-c3ccccc3)n2)c(OC)c1	-79.0	-2.9	84.1*	89.1*	93.0*	-10.9	82.3*	91.3*	96.0*	73.9*	26.5
COc1cccc(-c2nc(-c3ccncc3)no2)c1	0.6	1.2	69.7*	80.3*	77.5*	-8.1	72.9*	77.8*	94.2*	86.4*	61.4*
Cc1nnsc1S(=O)c1ccccc1Cl (configuration not stated)	9.9	1.3	-10.3	-7.8	-22.6	11.3	.	.	.	.	.
COc1cccc(NC(=O)c2cnn(-c3ccccc3)c2C)c1	6.3	1.3	78.4*	84.7*	82.4*	1.6	8.2	85.0*	98.1*	89.0*	86.2*
Cc1cc(C(=O)Nc2cc(C(C)(C)C)on2)c(C)o1	1.8	-0.7	64.4*	70.6*	72.8*	-5.0	15.0	25.4	43.6	51.1*	11.4
Cc1nc(/C(N)=N/OC(=O)c2ccc(Cl)cc2)c(C(F)(F)F)o1	11.1	6.2	58.0*	81.7*	69.2*	3.7	74.4*	69.8*	94.1*	88.5*	78.3*
SMILES	SENP8 block-1	SENP1 FRET inh	SENP8 block-2	SENP7 inh	SENP6 inh	CendR NRP1 mod	SENP8 confirm	SENP6 confirm	SENP7 confirm	Casp3 SENP sel	Luc interf
COC(=O)[C@H](Cc1ccccc1)NC(=O)/C=C/[C@H]1O[C@@H](n2ccc(=O)[nH]c2=O)[C@H](O)[C@@H]1O	23.1	-0.9	.	.	.	18.1	.	.	.	.	.
O=C(C(=Cc1ccc(F)cc1)C(=O)c1ccccc1)c1ccccc1	13.0	0.0	.	.	.	-10.0	.	.	.	.	.
c1ccc(-c2noc(-c3cccc4ccccc34)n2)nc1	-356.2	2.1	89.1*	90.3*	96.1*	-10.7	92.6*	94.6*	100.8*	90.0*	94.2*
C/C(=N\OC(=O)Nc1ccccc1)c1ccc(C)cc1	28.0	1.2	69.6*	73.4*	67.4*	-1.2	82.2*	82.9*	96.3*	78.6*	77.6*
N#Cc1cccnc1N1CCN(C(C(=O)NC2CCCC2)c2ccco2)CC1 (configuration not stated)	-48.7	2.7	.	.	.	1.3	.	.	.	.	.
CN(Cc1ccc(Cl)cc1)C(c1cc2ccccc2o1)c1nnnn1C(C)(C)C (configuration not stated)	13.9	3.2	.	.	.	12.4	.	.	.	.	.
